Source: ChEMBL document CHEMBL1154531, “Synthesis and structure-activity studies of novel homomorpholine oxazolidinone antibacterial agents” (Bioorg Med Chem Lett, 2009)
pIC50: −log10 of the molar value. ≈ marks a conversion by molar mass, not a printed value.

Key:
Type in all cases: functional
Staphylococcus aureus = experiment: Antibacterial activity against Staphylococcus aureus UC-76 SA-1 by micro broth method
Outline: (§1)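 Minimum inhibitory concentration determined by broth microdilution and reported in μg/mL.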

Streptococcus pneumoniae = experiment: Antibacterial activity against Streptococcus pneumoniae SV1 SP-3 by micro broth method; outline: as §1
Enterococcus faecalis = experiment: Antibacterial activity against Enterococcus faecalis MGH-2 EF1-1 by micro broth method; outline: as §1
Streptococcus pyogenes = experiment: Antibacterial activity against Streptococcus pyogenes C-203 by micro broth method; outline: as §1
Escherichia coli = experiment: Antibacterial activity against Escherichia coli by transcription-translation assay
Outline: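 Cell-free E. coli coupled in vitro transcription/translation system with a luciferase reporter as read-out.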

Row | Structure (SMILES) | MIC (Staphylococcus aureus) [µg/mL] | MIC (Streptococcus pneumoniae) [µg/mL] | MIC (Enterococcus faecalis) [µg/mL] | MIC (Streptococcus pyogenes) [µg/mL] | pIC50 (Escherichia coli)
1 | CNC(=O)[C@H]1CN(c2ccc(N3CCCOCC3)c(F)c2)C(=O)O1 | 16 (≈ 47.4 µM) | 8 (≈ 23.7 µM) | 16 (≈ 47.4 µM) | 8 (≈ 23.7 µM) | –
2 | CNC(=O)[C@H]1CN(c2cc(F)c(N3CCCOCC3)c(F)c2)C(=O)O1 | 4 (≈ 11.3 µM) | 4 (≈ 11.3 µM) | 8 (≈ 22.5 µM) | 4 (≈ 11.3 µM) | 5.20
3 | CC(=O)NC[C@H]1CN(c2cc(F)c(N3CCCOCC3)c(F)c2)C(=O)O1 | 2 (≈ 5.41 µM) | 1 (≈ 2.71 µM) | 1 (≈ 2.71 µM) | 1 (≈ 2.71 µM) | 5.78
4 | COC(=O)NC[C@H]1CN(c2cc(F)c(N3CCCOCC3)c(F)c2)C(=O)O1 | 2 (≈ 5.19 µM) | 1 (≈ 2.59 µM) | 2 (≈ 5.19 µM) | 1 (≈ 2.59 µM) | 5.72
5 | O=C1O[C@@H](Cn2ccnn2)CN1c1ccc(N2CCCOCC2)cc1 | 16 (≈ 46.6 µM) | 16 (≈ 46.6 µM) | 32 (≈ 93.2 µM) | 8 (≈ 23.3 µM) | –
6 | C[Si](C)(C)C#Cc1cn(C[C@H]2CN(c3cc(F)c(N4CCCOCC4)c(F)c3)C(=O)O2)nn1 | > 32 | 4 (≈ 8.41 µM) | > 32 | 2 (≈ 4.21 µM) | –
7 | CC(=O)NC[C@H]1CN(c2ccc(N3CCCOCC3)c(F)c2)C(=O)O1 | 4 (≈ 11.4 µM) | 2 (≈ 5.69 µM) | 2 (≈ 5.69 µM) | 2 (≈ 5.69 µM) | 5.64
8 | O=C1O[C@@H](CO)CN1c1ccc(N2CCCOCC2)cc1 | > 64 | > 64 | > 64 | > 64 | –
9 | C#Cc1cn(C[C@H]2CN(c3cc(F)c(N4CCCOCC4)c(F)c3)C(=O)O2)nn1 | 4 (≈ 9.92 µM) | 2 (≈ 4.96 µM) | 2 (≈ 4.96 µM) | 2 (≈ 4.96 µM) | –
10 | NC(=O)[C@H]1CN(c2ccc(N3CCCOCC3)c(F)c2)C(=O)O1 | 8 (≈ 24.7 µM) | 16 (≈ 49.5 µM) | 16 (≈ 49.5 µM) | 8 (≈ 24.7 µM) | –
11 | O=C1O[C@@H](CO)CN1c1cc(F)c(N2CCCOCC2)c(F)c1 | 4 (≈ 12.2 µM) | 4 (≈ 12.2 µM) | 8 (≈ 24.4 µM) | 2 (≈ 6.09 µM) | –
12 | NC(=O)[C@H]1CN(c2cc(F)c(N3CCCOCC3)c(F)c2F)C(=O)O1 | 16 (≈ 44.5 µM) | 16 (≈ 44.5 µM) | 32 (≈ 89.1 µM) | 16 (≈ 44.5 µM) | 4.63
13 | CNC(=O)[C@H]1CN(c2ccc(N3CCCOCC3)cc2)C(=O)O1 | 32 (≈ 100 µM) | 32 (≈ 100 µM) | 64 (≈ 200 µM) | 32 (≈ 100 µM) | –
14 | NC(=O)[C@H]1CN(c2ccc(N3CCCOCC3)cc2)C(=O)O1 | 32 (≈ 105 µM) | 32 (≈ 105 µM) | 64 (≈ 210 µM) | 64 (≈ 210 µM) | –
15 | COC(=O)NC[C@H]1CN(c2ccc(N3CCCOCC3)cc2)C(=O)O1 | 16 (≈ 45.8 µM) | 16 (≈ 45.8 µM) | 16 (≈ 45.8 µM) | 8 (≈ 22.9 µM) | –
16 | CC(=O)NC[C@H]1CN(c2cc(F)c(N3CCCOCC3)c(F)c2F)C(=O)O1 | 2 (≈ 5.16 µM) | 1 (≈ 2.58 µM) | 2 (≈ 5.16 µM) | 2 (≈ 5.16 µM) | 5.41
17 | CC(C)(C)OC(=O)NC[C@H]1CN(c2ccc(N3CCCOCC3)c(F)c2)C(=O)O1 | 32 (≈ 78.2 µM) | 32 (≈ 78.2 µM) | 64 (≈ 156 µM) | 32 (≈ 78.2 µM) | –
18 | CC(C)(C)OC(=O)NC[C@H]1CN(c2cc(F)c(N3CCCOCC3)c(F)c2)C(=O)O1 | 8 (≈ 18.7 µM) | 16 (≈ 37.4 µM) | 32 (≈ 74.9 µM) | 8 (≈ 18.7 µM) | –
19 | Cl.NC[C@H]1CN(c2ccc(N3CCCOCC3)c(F)c2)C(=O)O1 | > 64 | > 64 | > 64 | > 64 | –
20 | CNC(=O)[C@H]1CN(c2cc(F)c(N3CCCOCC3)c(F)c2F)C(=O)O1 | 16 (≈ 42.9 µM) | 16 (≈ 42.9 µM) | 32 (≈ 85.7 µM) | 16 (≈ 42.9 µM) | 4.72
21 | CC(=O)NC[C@H]1CN(c2ccc(N3CCCOCC3)cc2)C(=O)O1 | 8 (≈ 24 µM) | 8 (≈ 24 µM) | 16 (≈ 48 µM) | 8 (≈ 24 µM) | –
22 | CC(C)(C)OC(=O)NC[C@H]1CN(c2ccc(N3CCCOCC3)cc2)C(=O)O1 | 16 (≈ 40.9 µM) | 16 (≈ 40.9 µM) | 32 (≈ 81.7 µM) | 32 (≈ 81.7 µM) | –
23 | CCC(=O)NC[C@H]1CN(c2cc(F)c(N3CCCOCC3)c(F)c2)C(=O)O1 | 2 (≈ 5.22 µM) | 2 (≈ 5.22 µM) | 2 (≈ 5.22 µM) | 1 (≈ 2.61 µM) | 5.68
24 | O=C1O[C@@H](Cn2ccnn2)CN1c1cc(F)c(N2CCCOCC2)c(F)c1 | 2 (≈ 5.27 µM) | 2 (≈ 5.27 µM) | 2 (≈ 5.27 µM) | 1 (≈ 2.64 µM) | –
25 | NC(=O)[C@H]1CN(c2cc(F)c(N3CCCOCC3)c(F)c2)C(=O)O1 | 4 (≈ 11.7 µM) | 4 (≈ 11.7 µM) | 8 (≈ 23.4 µM) | 4 (≈ 11.7 µM) | 5.23
26 | CC(=O)NC[C@H]1CN(c2ccc(N3CCOCC3)c(F)c2)C(=O)O1 [LINEZOLID] | – | – | – | 2 (≈ 5.93 µM) | –
